Measurements: ChEMBL document CHEMBL1135904, “Toward an optimal joint recognition of the S1' subsites of endothelin converting enzyme-1 (ECE-1), angiotensin converting enzyme (ACE), and neutral endopeptidase (NEP)” (J Med Chem, 2002)

Columns and labels:
Neprilysin = molecular target: T1, Neprilysin (Oryctolagus cuniculus, UniProt P08049); assay: Inhibition of neutral endopeptidase (NEP)
T1 sequence (P08049 whole entry): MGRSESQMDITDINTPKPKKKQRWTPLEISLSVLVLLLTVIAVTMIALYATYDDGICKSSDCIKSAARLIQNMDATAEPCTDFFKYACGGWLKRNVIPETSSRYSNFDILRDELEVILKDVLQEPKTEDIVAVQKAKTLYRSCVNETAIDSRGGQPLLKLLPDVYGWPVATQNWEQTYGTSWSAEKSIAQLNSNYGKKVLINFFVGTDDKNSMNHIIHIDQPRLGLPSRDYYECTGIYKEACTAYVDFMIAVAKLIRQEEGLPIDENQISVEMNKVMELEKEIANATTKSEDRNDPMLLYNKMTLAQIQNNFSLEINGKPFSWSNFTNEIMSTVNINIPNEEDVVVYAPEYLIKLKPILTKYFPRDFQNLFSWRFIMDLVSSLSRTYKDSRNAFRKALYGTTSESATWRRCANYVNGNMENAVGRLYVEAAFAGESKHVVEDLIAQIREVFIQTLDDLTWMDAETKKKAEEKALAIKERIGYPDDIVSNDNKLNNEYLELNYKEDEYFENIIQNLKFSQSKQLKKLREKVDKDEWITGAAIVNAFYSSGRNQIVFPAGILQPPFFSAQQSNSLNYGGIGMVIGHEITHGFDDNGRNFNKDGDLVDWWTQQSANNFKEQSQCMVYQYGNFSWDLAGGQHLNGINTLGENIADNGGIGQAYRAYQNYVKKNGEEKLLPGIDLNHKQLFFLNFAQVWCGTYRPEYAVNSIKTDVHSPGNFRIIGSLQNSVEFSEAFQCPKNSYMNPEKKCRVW
Outline: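 NEP purified from rabbit kidney (final 250 ng/mL) preincubated 10 min at 37 °C with or without increasing inhibitor concentrations in 50 mM Tris-HCl pH 7.4. Substrate Dansyl-Gly-(p-NO2)Phe-β-Ala (DGPA; Km 37 μM) added to 50 μM final. Reaction stopped after 1 h with DMSO. Fluorescence read at ex 340/em 530 nm.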

[1] = molecular target: T2, Angiotensin-converting enzyme (Rattus norvegicus, UniProt P47820); assay: Inhibition of Angiotensin I converting enzyme ACE)
T2 sequence (P47820 whole entry): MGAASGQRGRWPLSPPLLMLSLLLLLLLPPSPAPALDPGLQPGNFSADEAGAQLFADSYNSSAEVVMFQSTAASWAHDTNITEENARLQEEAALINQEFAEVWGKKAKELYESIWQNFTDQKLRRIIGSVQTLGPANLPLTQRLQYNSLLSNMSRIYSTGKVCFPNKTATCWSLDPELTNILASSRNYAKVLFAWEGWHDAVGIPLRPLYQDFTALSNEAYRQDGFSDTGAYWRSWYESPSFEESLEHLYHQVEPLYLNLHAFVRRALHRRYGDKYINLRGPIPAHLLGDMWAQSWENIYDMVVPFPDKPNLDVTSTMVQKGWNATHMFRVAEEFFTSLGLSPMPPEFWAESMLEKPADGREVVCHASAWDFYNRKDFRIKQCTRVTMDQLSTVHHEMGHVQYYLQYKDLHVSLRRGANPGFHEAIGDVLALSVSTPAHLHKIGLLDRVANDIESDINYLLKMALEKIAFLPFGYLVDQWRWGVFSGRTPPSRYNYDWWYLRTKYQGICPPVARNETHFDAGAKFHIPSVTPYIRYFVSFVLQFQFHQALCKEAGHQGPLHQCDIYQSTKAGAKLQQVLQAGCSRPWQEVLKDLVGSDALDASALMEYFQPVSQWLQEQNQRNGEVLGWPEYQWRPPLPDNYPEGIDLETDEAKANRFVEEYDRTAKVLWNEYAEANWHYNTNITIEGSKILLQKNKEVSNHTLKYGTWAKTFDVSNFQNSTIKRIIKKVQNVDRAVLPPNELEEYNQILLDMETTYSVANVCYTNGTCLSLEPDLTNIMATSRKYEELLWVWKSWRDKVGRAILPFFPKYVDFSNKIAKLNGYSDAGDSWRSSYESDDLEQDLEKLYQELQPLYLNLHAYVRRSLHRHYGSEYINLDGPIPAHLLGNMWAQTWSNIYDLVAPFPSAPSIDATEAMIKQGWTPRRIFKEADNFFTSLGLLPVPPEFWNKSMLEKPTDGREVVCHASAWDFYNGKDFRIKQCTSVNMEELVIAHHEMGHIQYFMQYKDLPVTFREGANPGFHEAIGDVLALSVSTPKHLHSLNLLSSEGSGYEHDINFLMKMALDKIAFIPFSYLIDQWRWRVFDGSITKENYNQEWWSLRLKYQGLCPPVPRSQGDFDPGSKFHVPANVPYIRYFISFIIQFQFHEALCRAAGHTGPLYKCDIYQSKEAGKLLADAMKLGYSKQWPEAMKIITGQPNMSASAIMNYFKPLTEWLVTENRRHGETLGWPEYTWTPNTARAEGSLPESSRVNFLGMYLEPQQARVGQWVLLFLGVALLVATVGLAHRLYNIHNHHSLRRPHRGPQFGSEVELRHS
Outline: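 ACE purified from rat testis, final 0.02 pmol/100 µL, preincubated 10 min at 37 °C with or without various inhibitor concentrations in 50 mM Tris/HCl/NaCl 1% pH 7.4. Then 50 µM N-Cbz-Phe-His-Leu (Km 50 µM) added for 30 min. Stopped with 2 N NaOH and diluted with water. Released His-Leu measured fluorometrically.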

[2] = molecular target: T3, Endothelin-converting enzyme 1 (Homo sapiens, UniProt P42892); assay: Inhibition of Endothelin-converting enzyme 1 (ECE)
T3 sequence (P42892 whole entry): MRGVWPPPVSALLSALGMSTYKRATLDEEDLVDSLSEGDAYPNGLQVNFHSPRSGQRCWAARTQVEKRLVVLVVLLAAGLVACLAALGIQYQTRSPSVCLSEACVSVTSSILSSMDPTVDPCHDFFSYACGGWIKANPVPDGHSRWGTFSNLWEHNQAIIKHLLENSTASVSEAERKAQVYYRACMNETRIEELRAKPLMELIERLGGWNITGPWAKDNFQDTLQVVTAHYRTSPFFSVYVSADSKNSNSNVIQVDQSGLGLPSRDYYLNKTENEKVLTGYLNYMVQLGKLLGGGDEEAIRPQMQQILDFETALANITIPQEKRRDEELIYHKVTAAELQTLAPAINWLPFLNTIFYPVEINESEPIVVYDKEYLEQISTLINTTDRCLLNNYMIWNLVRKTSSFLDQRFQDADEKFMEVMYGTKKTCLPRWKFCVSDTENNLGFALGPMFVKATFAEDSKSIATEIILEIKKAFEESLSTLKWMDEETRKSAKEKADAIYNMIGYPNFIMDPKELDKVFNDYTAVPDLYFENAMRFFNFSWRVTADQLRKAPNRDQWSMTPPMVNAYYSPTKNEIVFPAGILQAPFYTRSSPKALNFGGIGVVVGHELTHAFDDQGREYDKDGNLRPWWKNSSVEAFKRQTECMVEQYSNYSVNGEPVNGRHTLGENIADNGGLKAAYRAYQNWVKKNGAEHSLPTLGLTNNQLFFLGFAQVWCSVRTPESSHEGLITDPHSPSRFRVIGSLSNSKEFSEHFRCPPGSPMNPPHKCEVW

Row | Compound | IC50 (Neprilysin) [nM] | IC50 [1] [nM] | IC50 [2] [nM]
1 | O=C(O)[C@H](Cc1ccc2c(c1)oc1ccccc12)NCP(=O)(O)O | 2300 |  | 
2 | O=C1N[C@H](C(=O)O)CCCCCCc2cccc(c2)CC1CS (stereo not given in full) | 4 | 175 | 620
3 | CS(=O)(=O)N[C@@H](CCCCN)C(=O)N[C@@H](Cc1ccccc1)P(=O)(O)CC1(C(=O)N[C@@H](Cc2c[nH]c3ccccc23)C(=O)O)CCCC1 | 90 |  | 
